Assay results published in publication PMC11960622 (RSC Advances, 2025).

Columns and labels:
calf thymus DNA = assay: DNA/methyl green assay; conditions: read-out: DNA binding IC50; methyl green displacement, 24 h, pH 7.5
In short: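 Calf thymus DNA (10 mg) and methyl green (20 mg) in 100 mL 0.05 M Tris–HCl pH 7.5 with 7.5 mM MgSO4, stirred 24 h at 37 °C. Ethanol solutions of test compounds at 10, 100 and 1000 μM were dried under vacuum in wells, then complex added. Incubated at room temperature in the dark; A642.5–645 read at 24 h, normalized to untreated complex; IC50 fitted. Doxorubicin control.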

HCT116 cells = assay: MTT cytotoxicity assay, HCT116; format: cell-based; conditions: for IC50: Homo sapiens, HCT-116, 72 h, read-out: IC50 HCT116; for fold more toxic to HCT-116 cells than normal VERO cells: selectivity VERO/HCT-116
HepG2 cells = assay: MTT cytotoxicity assay, HepG2; format: cell-based; conditions: for IC50: Homo sapiens, HepG2, 72 h, read-out: IC50 HepG2; for fold toxic to HepG-2 cells than ordinary VERO cells: selectivity VERO/HepG-2
In short: (§1)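 ATCC cells in RPMI 1640 with 10% heat-inactivated FBS and penicillin/streptomycin, 37 °C, 5% CO2. Trypsinized cells seeded at 1000–2000 per well, grown 24 h, then exposed 72 h to free or Cs/PVA-nanogel-loaded test compound (0.1, 10, 100, 1000 μM). MTT 2 h, formazan dissolved in acidified isopropanol, A570 read. Viability expressed versus control; IC50 derived.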

topo-II enzyme = assay: In vitro topoisomerase II inhibitory activity; format: biochemical; conditions: read-out: Topo-II assay IC50
MCF-7 cells = assay: MTT cytotoxicity assay, MCF-7; format: cell-based; conditions: for IC50: Homo sapiens, MCF7, 72 h, read-out: IC50 MCF-7; for fold more toxic to MCF-7 cells than ordinary VERO cells: selectivity VERO/MCF-7
In short: as §1

A549 cells = assay: MTT cytotoxicity assay, A549; format: cell-based; conditions: for IC50: Homo sapiens, A549, 72 h, read-out: IC50 A549; for fold more toxic to A549 cells than VERO normal cells: selectivity VERO/A549
In short: as §1

Row | IC50 (calf thymus DNA) | IC50 (topo-II enzyme) | Compound | IC50 (HCT116 cells) | fold more toxic to HCT-116 cells than normal VERO cells (HCT116 cells) | IC50 (HepG2 cells) | fold toxic to HepG-2 cells than ordinary VERO cells (HepG2 cells) | IC50 (MCF-7 cells) | fold more toxic to MCF-7 cells than ordinary VERO cells (MCF-7 cells) | IC50 (A549 cells) | fold more toxic to A549 cells than VERO normal cells (A549 cells)
1 | 37 ± 3.9 µM | 1.31 ± 0.4 µM | NC1=NN(C(=O)C=Cc2ccccc2)C(=O)C1N=Nc1ccccc1C(=O)O (stereo not drawn) [Compound 2, 2-((3-Amino-1-cinnamoyl-5-oxo-4,5-dihydro-1H-pyrazol-4-yl)diazenyl)benzoic acid] | 10.6 ± 1.5 µM | 5.63 fold | 8.8 ± 0.5 µM | 6.78 fold | 8.3 ± 0.5 µM | 7.19 fold | 6.3 ± 0.5 µM | 9.48 fold
2 | 38.6 ± 3.8 µM | 1.49 ± 0.4 µM | NC1=NN(c2ccc([N+](=O)[O-])cc2[N+](=O)[O-])C(=O)C1N=Nc1ccccc1C(=O)O (stereo not drawn) [Compound 3, 2-((3-Amino-1-(2,4-dinitrophenyl)-5-oxo-4,5-dihydro-1H-pyrazol-4-yl)diazenyl)benzoic acid] | 11 ± 1.1 µM | 4.95 fold | 8.95 ± 0.5 µM | 6.08 fold | 8.65 ± 0.8 µM | 6.29 fold | 6.1 ± 0.5 µM | 8.92 fold
3 | 36 ± 3.5 µM | 1.2 ± 0.4 µM | NC1=NC(=NS(=O)(=O)c2ccc(N)cc2)NC(=O)C1N=Nc1ccccc1C(=O)O (stereo not drawn) [Compound 4, 2-((4-Amino-2-(((4-aminophenyl)sulfonyl)imino)-6-oxo-1,2,5,6-tetrahydropyrimidin-5-yl)diazenyl)-benzoic acid] | 9.77 ± 1.1 µM | 5.88 fold | 7.12 ± 0.5 µM | 8.07 fold | 7.85 ± 0.5 µM | 7.32 fold | 5.5 ± 0.5 µM | 10.44 fold
4 | 31.3 ± 1.8 µM | 0.94 ± 0.4 µM | COc1cccc2c1C(=O)c1c(O)c3c(c(O)c1C2=O)C[C@@](O)(C(=O)CO)C[C@@H]3O[C@H]1C[C@H](N)[C@H](O)[C@H](C)O1 [Doxorubicin, reference compound] |  |  |  |  |  |  | 8.54 ± 0.8 µM | 
